By inhibition is commonly meant the share of the control response that was lost under treatment.

These results are taken from ChEMBL document CHEMBL5653631, “A Potent and Selective ULK1 Inhibitor Suppresses Autophagy and Sensitizes Cancer Cells to Nutrient Stress” (iScience, 2018).

Test [1] deals with Tyrosine-protein kinase Fes/Fps (Homo sapiens) (UniProt P07332). The experiment in a line: Inhibition of human recombinant FES at 15 nM in presence of ATP by radiometric assay relative to control.
Test [2] has as its target Serine/threonine-protein kinase 35 (Homo sapiens) (UniProt Q8TDR2). The experiment in a line: Inhibition of human recombinant CLIK1 at 15 nM related to control ULK1.
Test [3] addresses Serine/threonine-protein kinase MRCK beta (Homo sapiens) (UniProt Q9Y5S2). Briefly: Inhibition of human recombinant MRCKb at 15 nM related to control ULK1.
Test [4] addresses Serine/threonine-protein kinase 24 (Homo sapiens) (UniProt Q9Y6E0). The experiment in a line: Inhibition of human recombinant MST3 at 15 nM related to control ULK1.
The target in test [5] is T1, Beta-adrenergic receptor kinase 1 (Homo sapiens) (UniProt P25098).
T1 sequence (whole entry): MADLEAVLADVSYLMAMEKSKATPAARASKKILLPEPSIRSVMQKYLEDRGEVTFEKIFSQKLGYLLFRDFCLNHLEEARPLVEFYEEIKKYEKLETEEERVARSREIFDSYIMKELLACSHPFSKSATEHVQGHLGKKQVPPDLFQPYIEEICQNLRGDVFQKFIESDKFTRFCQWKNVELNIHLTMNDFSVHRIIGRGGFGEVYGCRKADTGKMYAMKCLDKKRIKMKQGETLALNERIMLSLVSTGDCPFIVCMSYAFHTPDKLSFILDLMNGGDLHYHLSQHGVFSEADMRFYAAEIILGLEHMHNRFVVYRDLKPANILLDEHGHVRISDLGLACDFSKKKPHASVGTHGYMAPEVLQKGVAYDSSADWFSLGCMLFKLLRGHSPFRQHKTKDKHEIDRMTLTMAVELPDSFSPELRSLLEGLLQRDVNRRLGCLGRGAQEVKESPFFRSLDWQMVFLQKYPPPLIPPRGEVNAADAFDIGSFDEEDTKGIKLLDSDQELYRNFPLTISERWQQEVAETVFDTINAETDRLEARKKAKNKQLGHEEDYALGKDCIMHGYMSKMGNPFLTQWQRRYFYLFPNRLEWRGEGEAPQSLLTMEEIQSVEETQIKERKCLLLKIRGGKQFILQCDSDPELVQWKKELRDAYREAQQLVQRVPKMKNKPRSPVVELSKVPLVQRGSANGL
The experiment in a line: Inhibition of human recombinant BARK1 at 40 nM in presence of ATP by radiometric assay relative to control. Put shortly:
(§1)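 Part of a radiometric in vitro activity panel of 327 recombinant human kinases. Each kinase was tested in duplicate at one inhibitor concentration. Activity remaining was expressed as a percentage of the vehicle control, and percent inhibition was taken as 100 minus that value.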

Test [6] deals with Protein-tyrosine kinase 6 (Homo sapiens) (UniProt Q13882). Briefly: Inhibition of human recombinant BRK at 40 nM in presence of ATP by radiometric assay relative to control. Summed up: as §1
Protein-tyrosine kinase 6 (Homo sapiens), sequence (Q13882 whole entry, looked up): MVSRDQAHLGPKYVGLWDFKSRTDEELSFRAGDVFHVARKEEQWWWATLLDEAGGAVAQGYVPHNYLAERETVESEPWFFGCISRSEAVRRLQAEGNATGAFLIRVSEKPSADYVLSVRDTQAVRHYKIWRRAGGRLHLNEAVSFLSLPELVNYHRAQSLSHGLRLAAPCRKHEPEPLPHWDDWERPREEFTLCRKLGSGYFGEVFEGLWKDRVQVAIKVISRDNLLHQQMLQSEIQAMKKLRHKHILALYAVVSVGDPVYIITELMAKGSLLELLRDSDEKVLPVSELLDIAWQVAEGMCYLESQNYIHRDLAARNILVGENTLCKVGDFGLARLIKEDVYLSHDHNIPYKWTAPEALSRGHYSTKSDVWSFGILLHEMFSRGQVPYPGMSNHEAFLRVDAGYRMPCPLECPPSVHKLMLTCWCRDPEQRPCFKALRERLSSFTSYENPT
The target in test [7] is Serine/threonine-protein kinase SIK1 (Homo sapiens) (UniProt P57059). Briefly: Inhibition of human recombinant SIK at 40 nM in presence of ATP by radiometric assay relative to control.
Serine/threonine-protein kinase SIK1 (Homo sapiens), sequence (P57059 whole entry): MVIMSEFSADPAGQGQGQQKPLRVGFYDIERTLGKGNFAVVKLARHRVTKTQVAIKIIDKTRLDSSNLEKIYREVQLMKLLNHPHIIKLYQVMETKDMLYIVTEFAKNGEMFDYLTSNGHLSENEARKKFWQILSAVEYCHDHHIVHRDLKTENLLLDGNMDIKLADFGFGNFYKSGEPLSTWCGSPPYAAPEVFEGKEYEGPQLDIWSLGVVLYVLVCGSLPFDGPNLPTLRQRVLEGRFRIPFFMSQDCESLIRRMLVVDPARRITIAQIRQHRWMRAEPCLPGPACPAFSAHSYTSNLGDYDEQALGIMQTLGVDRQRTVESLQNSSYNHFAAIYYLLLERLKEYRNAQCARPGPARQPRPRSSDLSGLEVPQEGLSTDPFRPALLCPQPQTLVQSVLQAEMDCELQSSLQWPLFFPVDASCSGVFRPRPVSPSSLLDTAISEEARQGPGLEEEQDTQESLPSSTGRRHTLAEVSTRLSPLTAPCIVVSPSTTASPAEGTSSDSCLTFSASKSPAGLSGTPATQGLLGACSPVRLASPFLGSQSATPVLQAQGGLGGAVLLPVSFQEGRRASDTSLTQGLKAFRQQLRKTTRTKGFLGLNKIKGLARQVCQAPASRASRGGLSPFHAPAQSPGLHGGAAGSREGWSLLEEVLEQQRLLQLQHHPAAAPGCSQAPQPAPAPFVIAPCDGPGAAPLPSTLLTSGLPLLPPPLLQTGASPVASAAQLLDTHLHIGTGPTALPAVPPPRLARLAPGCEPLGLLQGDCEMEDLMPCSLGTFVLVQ
Test [8] addresses T2, Serine/threonine-protein kinase BRSK2 (Homo sapiens) (UniProt Q8IWQ3).
T2 sequence (whole entry): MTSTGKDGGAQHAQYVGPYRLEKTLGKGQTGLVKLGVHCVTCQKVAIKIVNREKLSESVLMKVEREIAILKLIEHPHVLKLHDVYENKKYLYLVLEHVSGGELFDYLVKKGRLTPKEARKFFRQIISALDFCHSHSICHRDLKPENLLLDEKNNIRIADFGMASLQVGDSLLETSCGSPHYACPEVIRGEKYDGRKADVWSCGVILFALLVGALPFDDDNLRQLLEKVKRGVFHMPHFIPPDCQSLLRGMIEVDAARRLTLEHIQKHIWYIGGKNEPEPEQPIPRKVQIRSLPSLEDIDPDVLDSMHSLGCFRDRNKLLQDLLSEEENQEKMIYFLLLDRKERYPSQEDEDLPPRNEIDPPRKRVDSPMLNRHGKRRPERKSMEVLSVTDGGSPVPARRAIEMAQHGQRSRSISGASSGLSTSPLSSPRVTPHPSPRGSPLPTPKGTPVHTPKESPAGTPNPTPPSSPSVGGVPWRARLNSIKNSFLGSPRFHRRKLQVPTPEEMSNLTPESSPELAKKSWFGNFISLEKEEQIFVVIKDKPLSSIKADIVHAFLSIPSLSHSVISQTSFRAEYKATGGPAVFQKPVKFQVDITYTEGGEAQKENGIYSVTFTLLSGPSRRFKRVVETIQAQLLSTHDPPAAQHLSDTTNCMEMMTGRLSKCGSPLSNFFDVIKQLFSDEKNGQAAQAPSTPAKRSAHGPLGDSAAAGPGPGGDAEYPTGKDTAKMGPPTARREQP
The experiment in a line: Inhibition of human recombinant BRSK2 at 40 nM related to control ULK1.

Test [9] has as its target T3, Serine/threonine-protein kinase TBK1 (Homo sapiens) (UniProt Q9UHD2).
T3 sequence (whole entry): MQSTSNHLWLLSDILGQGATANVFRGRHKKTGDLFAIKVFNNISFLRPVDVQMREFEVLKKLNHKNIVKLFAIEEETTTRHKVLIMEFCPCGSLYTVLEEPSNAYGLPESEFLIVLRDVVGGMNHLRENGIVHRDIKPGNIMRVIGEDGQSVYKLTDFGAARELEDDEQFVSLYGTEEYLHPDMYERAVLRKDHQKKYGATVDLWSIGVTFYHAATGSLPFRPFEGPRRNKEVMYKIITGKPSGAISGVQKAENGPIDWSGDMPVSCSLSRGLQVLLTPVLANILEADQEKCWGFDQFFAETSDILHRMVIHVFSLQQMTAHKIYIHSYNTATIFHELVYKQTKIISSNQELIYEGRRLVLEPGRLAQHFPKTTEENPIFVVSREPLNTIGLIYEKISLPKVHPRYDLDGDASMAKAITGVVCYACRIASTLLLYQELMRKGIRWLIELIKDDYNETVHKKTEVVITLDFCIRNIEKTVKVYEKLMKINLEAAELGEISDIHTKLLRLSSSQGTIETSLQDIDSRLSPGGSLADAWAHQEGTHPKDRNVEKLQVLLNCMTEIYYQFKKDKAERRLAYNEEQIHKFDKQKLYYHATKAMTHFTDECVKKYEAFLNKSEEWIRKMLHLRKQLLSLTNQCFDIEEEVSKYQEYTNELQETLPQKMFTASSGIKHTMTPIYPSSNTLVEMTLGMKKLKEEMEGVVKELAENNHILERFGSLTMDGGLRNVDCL
Briefly: Inhibition of human recombinant TBK1 at 40 nM related to control ULK1.

Test [10] deals with ALK tyrosine kinase receptor (Homo sapiens) (UniProt Q9UM73). Briefly: Inhibition of human recombinant ALK at 500 nM in presence of ATP by radiometric assay relative to control. Put shortly: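 Panel of 327 recombinant human kinases in radiometric activity assays, each screened in duplicate at a single inhibitor concentration; percent activity remaining relative to vehicle control, percent inhibition taken as 100 minus activity remaining.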
ALK tyrosine kinase receptor (Homo sapiens), sequence (Q9UM73 19-1620 limits assumed): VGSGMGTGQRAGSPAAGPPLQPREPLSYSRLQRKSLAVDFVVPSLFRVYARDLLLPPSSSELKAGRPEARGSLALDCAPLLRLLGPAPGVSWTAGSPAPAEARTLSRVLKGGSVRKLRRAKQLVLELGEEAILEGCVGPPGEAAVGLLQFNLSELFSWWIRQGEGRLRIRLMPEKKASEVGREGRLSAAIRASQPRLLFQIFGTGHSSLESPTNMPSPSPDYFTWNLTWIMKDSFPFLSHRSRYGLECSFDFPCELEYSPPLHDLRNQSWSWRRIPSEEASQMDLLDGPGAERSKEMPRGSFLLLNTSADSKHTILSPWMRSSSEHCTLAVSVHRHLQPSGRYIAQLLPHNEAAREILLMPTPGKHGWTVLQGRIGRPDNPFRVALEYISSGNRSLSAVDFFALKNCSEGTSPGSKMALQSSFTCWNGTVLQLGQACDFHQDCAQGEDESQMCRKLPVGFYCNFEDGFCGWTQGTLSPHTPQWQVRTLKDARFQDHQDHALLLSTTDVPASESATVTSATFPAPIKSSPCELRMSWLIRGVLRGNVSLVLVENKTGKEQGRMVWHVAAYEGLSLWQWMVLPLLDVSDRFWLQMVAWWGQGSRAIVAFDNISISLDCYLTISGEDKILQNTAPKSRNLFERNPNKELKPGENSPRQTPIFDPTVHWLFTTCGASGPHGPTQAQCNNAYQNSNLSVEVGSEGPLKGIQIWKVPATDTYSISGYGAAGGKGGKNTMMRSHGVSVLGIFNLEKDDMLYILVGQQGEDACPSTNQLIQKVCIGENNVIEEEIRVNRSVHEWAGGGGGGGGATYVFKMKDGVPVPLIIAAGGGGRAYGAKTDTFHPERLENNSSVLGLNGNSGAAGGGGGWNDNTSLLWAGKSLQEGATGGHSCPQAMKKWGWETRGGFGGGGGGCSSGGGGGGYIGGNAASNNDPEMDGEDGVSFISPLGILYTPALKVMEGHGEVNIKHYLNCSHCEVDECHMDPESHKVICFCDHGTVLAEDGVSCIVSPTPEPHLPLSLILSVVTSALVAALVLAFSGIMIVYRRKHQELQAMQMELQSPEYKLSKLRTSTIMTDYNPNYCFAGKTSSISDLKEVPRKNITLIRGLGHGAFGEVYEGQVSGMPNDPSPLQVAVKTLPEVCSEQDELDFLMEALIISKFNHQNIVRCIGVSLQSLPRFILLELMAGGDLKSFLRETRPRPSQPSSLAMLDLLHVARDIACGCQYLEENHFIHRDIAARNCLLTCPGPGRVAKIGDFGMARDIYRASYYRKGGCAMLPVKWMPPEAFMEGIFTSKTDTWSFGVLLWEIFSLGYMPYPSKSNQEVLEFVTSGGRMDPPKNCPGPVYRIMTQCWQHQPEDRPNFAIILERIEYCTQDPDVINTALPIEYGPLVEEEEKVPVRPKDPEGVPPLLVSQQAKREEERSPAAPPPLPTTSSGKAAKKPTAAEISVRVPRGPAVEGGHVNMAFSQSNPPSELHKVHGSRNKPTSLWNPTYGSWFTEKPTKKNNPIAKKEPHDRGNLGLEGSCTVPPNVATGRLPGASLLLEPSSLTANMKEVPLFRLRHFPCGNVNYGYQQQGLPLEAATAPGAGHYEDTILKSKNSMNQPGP

Test [11] concerns the target Fibroblast growth factor receptor 4 (Homo sapiens) (UniProt P22455). Briefly: Inhibition of human recombinant FGFR4 at 500 nM related to control ULK1.

Serine/threonine-protein kinase MRCK beta (Homo sapiens), sequence (Q9Y5S2 whole entry): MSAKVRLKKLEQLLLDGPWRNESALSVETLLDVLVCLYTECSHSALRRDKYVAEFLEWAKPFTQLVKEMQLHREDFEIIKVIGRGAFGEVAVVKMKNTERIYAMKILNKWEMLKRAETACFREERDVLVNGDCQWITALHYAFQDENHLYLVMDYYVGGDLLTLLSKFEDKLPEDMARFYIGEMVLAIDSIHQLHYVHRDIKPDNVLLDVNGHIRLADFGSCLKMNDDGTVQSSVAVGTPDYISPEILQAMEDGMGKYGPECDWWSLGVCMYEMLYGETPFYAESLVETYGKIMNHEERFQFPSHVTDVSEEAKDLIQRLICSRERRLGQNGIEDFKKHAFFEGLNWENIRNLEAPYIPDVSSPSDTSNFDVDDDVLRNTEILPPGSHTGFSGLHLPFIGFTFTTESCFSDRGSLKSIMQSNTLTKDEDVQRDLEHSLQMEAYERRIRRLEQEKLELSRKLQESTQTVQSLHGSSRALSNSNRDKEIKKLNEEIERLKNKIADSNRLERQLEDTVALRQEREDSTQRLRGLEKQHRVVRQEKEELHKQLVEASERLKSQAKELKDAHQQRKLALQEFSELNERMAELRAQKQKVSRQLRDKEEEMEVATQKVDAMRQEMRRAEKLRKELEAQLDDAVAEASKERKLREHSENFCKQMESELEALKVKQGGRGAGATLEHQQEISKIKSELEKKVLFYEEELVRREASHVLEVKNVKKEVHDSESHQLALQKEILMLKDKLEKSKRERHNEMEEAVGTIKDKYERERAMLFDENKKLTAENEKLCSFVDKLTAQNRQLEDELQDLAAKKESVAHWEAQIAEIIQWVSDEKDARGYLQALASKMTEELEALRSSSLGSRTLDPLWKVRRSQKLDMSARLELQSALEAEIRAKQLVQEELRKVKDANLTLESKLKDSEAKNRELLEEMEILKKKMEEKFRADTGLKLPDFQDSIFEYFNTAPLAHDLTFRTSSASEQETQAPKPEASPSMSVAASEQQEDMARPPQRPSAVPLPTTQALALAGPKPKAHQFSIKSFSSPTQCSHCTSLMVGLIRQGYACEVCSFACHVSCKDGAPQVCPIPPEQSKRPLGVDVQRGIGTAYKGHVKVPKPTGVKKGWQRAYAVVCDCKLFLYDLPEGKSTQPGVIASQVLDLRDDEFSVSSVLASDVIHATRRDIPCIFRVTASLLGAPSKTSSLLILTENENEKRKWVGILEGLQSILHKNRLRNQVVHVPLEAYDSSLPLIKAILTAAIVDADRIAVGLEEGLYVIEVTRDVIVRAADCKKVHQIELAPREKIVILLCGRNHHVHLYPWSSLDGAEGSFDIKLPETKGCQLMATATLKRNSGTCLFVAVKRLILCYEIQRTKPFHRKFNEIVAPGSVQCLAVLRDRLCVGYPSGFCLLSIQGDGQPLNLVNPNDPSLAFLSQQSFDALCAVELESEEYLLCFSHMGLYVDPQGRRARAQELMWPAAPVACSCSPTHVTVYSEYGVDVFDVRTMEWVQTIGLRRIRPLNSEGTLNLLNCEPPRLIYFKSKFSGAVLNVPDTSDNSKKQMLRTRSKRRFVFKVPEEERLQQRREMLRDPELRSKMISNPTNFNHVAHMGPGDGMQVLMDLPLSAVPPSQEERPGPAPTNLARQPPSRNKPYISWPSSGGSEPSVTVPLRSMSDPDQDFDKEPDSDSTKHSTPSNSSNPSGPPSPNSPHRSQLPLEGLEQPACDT
Serine/threonine-protein kinase 35 (Homo sapiens), sequence (Q8TDR2 whole entry): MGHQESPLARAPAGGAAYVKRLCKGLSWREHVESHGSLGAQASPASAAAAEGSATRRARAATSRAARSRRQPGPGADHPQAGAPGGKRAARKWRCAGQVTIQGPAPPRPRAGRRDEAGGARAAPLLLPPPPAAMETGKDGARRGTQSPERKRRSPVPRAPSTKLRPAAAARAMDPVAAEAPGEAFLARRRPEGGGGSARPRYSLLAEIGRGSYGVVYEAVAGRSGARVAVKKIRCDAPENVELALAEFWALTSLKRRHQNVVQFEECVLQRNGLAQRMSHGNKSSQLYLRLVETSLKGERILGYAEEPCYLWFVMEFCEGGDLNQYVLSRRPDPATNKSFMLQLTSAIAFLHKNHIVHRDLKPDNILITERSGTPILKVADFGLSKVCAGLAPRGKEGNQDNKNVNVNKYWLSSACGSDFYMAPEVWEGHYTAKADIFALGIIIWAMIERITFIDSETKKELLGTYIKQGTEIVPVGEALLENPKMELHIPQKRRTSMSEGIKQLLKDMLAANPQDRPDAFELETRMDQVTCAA

On to `CC(C)[C@H](NC(=O)c1cc(-c2cnn3cc(-c4ccc(OCCN5CCCCC5)cc4)cnc23)cs1)C(F)(F)F`, for which the inhibition in test [1] was found to be 0%. Also, the fold change (FC) is 0.1 in [2], 0.07 in [3] and 0 in test [4].
With `O=C(N[C@@H](C1CC1)C(F)(F)F)c1cc(-c2cnn3cc(-c4ccc(F)cc4)cnc23)cs1`, the inhibition in [5] came to 3%; in test [6], 0%; in [7], 20%. In addition, the fold change (FC) amounted to 0 in [8] and 0.36 in test [9].
As for `CNC(=O)c1ccccc1Oc1nc(Nc2cc(OC)c(OC)c(OC)c2)ncc1Br`, the inhibition in test [10] is 0%. For the same compound, in [11], the fold change (FC) was determined as 0.14.
